Laboratory results published in ChEMBL document CHEMBL3414445, “Blood-brain barrier permeable anticholinesterase aurones: synthesis, structure-activity relationship, and drug-like properties” (Eur J Med Chem, 2015).

Legend:
Acetylcholinesterase = Acetylcholinesterase (Electrophorus electricus, UniProt O42275); assay: Inhibition of electric eel AChE incubated for 15 mins using […] substrate by colorimetric Ellman's method
Cholinesterase = Cholinesterase (Equus caballus, UniProt P81908); assay: Inhibition of equine serum butyrylcholine esterase incubated for 15 mins using S-butyrylthiocholine chloride substrate by colorimetric Ellman's method
Cholinesterase, sequence (P81908 whole entry): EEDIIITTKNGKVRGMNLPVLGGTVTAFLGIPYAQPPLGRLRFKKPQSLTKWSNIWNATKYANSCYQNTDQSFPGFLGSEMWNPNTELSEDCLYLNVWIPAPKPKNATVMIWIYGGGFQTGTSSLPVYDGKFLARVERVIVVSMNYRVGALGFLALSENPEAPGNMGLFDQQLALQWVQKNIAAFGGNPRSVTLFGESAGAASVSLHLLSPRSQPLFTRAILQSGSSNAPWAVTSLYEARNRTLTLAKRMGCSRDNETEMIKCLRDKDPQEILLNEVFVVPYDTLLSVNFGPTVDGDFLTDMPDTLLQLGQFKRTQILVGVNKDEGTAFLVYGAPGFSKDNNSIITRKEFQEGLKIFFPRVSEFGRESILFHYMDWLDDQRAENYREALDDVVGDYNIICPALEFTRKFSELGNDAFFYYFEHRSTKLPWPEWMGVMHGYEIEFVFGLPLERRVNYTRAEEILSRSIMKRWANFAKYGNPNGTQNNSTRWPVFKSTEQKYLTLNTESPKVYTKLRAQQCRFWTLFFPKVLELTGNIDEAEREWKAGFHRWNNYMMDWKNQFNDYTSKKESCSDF

[1] = Selectivity index, ratio of IC50 for equine serum butyrylcholine esterase to IC50 for electric eel AChE
[2] = Retention time of the compound by HPLC-UV method; type: physicochemical
in vitro = conditions: PAMPA, pH 7.4
[3] = Stability in Sprague-Dawley rat liver microsomes assessed as parent compound remaining at 2 uM measured 10 mins after microsomal reactions termination at pH 7.4 pre-incubated in presence of NADPH regenerating system by LC-MS method; type: ADME; conditions: read-out: Stability
How it was run: (§1)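 Compound added (2 µM final, from DMSO stock), 37 °C; time-0 aliquot and reaction quenched with ice-cold acetonitrile (acetaminophen internal standard) at 10 min, or 30 min for some compounds. Single time-point design; LC-MS (Q-Tof) analysis.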

[4] = Half life in Sprague-Dawley rat liver microsomes at 2 uM at pH 7.4 pre-incubated in presence of NADPH regenerating system measured 10 mins after microsomal reactions termination by LC-MS method; type: ADME; how it was run: as §1
Liver microsome [5] = assay: Drug metabolism in Sprague-Dawley rat liver microsomes assessed as formation of monohydroxylated metabolite at 2 uM at pH 7.4 pre-incubated in presence of NADPH regenerating system measured after 10 to 30 mins by LC-MS method; type: ADME; conditions: pH 7.4, 2 µM; how it was run: as §1
[6] = Stability in Sprague-Dawley rat liver microsomes assessed as parent compound remaining at 2 uM measured 30 mins after microsomal reactions termination at pH 7.4 pre-incubated in presence of NADPH regenerating system by LC-MS method; type: ADME; conditions: read-out: Stability
Liver microsome [7] = assay: Drug metabolism in Sprague-Dawley rat liver microsomes assessed as formation of desmethylated metabolite at 2 uM at pH 7.4 pre-incubated in presence of NADPH regenerating system measured after 10 to 30 mins by LC-MS method; type: ADME; conditions: pH 7.4, 2 µM; how it was run: as §1
[8] = Half life in Sprague-Dawley rat liver microsomes at 2 uM at pH 7.4 pre-incubated in presence of NADPH regenerating system measured 30 mins after microsomal reactions termination by LC-MS method; type: ADME

Acetylcholinesterase, sequence (O42275 whole entry): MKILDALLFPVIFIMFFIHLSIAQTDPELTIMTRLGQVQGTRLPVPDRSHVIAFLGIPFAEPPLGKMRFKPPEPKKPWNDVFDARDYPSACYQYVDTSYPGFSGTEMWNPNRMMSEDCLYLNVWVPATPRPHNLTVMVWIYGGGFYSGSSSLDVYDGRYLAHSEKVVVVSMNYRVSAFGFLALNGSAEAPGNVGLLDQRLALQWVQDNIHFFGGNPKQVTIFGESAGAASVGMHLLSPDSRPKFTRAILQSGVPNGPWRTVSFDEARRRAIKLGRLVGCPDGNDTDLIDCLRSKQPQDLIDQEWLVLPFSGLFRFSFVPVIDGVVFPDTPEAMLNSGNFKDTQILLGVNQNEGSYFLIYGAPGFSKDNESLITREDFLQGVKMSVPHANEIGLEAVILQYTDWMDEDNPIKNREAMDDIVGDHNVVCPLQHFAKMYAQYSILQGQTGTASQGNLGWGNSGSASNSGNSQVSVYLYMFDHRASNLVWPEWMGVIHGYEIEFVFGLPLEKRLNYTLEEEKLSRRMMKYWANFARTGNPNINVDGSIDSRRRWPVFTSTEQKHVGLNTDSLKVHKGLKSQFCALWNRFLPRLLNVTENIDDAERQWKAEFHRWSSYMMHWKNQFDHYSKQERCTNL

Structure (SMILES) | IC50 (Acetylcholinesterase) [µM] | IC50 (Cholinesterase) [µM] | Ratio IC50 [1] | also measured
COc1ccc2c(c1)O/C(=C\c1ccc(N(C)C)cc1)C2=O | 50.3 | 31.8 | 0.63 | –
O=C1/C(=C/c2ccncc2)Oc2cc(O)ccc21 | > 100 | > 100 | – | –
Cn1c(=O)c2c(ncn2C)n(C)c1=O [CAFFEINE] | – | – | – | Retention_time [2]: 3.2 min
COc1ccc2c(c1)O/C(=C\c1ccc(OCCN3CCCCC3)cc1)C2=O | 0.348 | 8.87 | 25.5 | Papp (in vitro): 20 ×10⁻⁶ cm/s; Retention_time: 4.5 min; remaining at 10 min, 2 µM [3]: 52.1%; half-life at 2 µM [4]: 10.9 min
CCN(CC)C(=O)Oc1ccc2c(c1)O/C(=C\c1ccc(OCCN(C)C)cc1)C2=O | 5.44 | 9.69 | 1.78 | –
COc1ccc2c(c1)O/C(=C\c1ccc(OCCN(C)C)cc1)C2=O | 1.97 | 25.9 | 13.1 | –
COc1cc(/C=C2\Oc3cc(OCCN(C)C)ccc3C2=O)cc(OC)c1OC | 15.6 | 66.4 | 4.26 | –
O=C1/C(=C/c2ccc(OCCN3CCCC3)cc2Cl)Oc2cc(O)ccc21 | 0.878 | 8.68 | 9.89 | –
COc1ccc2c(c1)O/C(=C\c1ccc(OCCN3CCCCC3)c(Cl)c1)C2=O | 0.16 | 7.9 | 49.4 | Papp (in vitro): 12.2 ×10⁻⁶ cm/s; Retention_time: 3.4 min; remaining at 10 min, 2 µM [3]: 59.5%; half-life at 2 µM [4]: 13.4 min
COc1cc(/C=C2\Oc3cc(OCCN4CCCC4)ccc3C2=O)cc(OC)c1OC | 0.643 | 11.7 | 18.2 | –
COc1ccc(/C=C2\Oc3cc(OCCCN(C)C)ccc3C2=O)cc1 | 15.7 | 31.2 | 1.99 | –
COc1ccc(/C=C2\Oc3cc(O)ccc3C2=O)cc1 | > 100 | > 100 | – | –
COc1ccc(/C=C2\Oc3cc(OCCN4CCCC4)ccc3C2=O)cc1 | 1.18 | 7.19 | 6.1 | –
CCN(CC)C(=O)Oc1ccc2c(c1)O/C(=C\c1ccc(N(C)C)cc1)C2=O | > 100 | > 100 | – | –
COc1ccc(/C=C2\Oc3cc(OC)ccc3C2=O)cc1 | > 100 | > 100 | – | Papp (in vitro): 9.8 ×10⁻⁶ cm/s; Retention_time: 3.9 min; remaining at 10 min, 2 µM [3]: 41.4%; half-life at 2 µM [4]: 7.9 min
COc1ccc2c(c1)O/C(=C\c1ccc(OCCCN(C)C)c(Cl)c1)C2=O | 1.61 | 21.6 | 13.4 | –
COc1ccc2c(c1)O/C(=C\c1ccc(O)cc1)C2=O | > 100 | > 100 | – | –
COc1ccc2c(c1)O/C(=C\c1ccc(OCCN3CCCC3)cc1)C2=O | 0.545 | 10.2 | 18.7 | Papp (in vitro): 24.7 ×10⁻⁶ cm/s; Retention_time: 3.6 min; remaining at 10 min, 2 µM [3]: 25.3%; Drug metabolism (Liver microsome [5]): metabolite_detected; half-life at 2 µM [4]: 5.1 min
COc1ccc(/C=C2\Oc3cc(OCCN(C)C)ccc3C2=O)cc1 | 12 | 25.3 | 2.1 | –
CCN(CC)C(=O)Oc1ccc2c(c1)O/C(=C\c1ccc(OCCCN(C)C)cc1)C2=O | 3.29 | 6.1 | 1.85 | –
COc1ccc2c(c1)O/C(=C\c1ccc(OCCCN(C)C)cc1)C2=O | 2.44 | 30.4 | 12.5 | –
O=C1/C(=C/c2ccc(OCCN3CCCCC3)cc2)Oc2cc(O)ccc21 | 2.23 | > 100 | – | Papp (in vitro): 10 ×10⁻⁶ cm/s; Retention_time: 3.6 min
C[C@]12CC[C@H]3[C@@H](CCC4=CC(=O)CC[C@@]43C)[C@@H]1CC[C@@H]2O [TESTOSTERONE] | – | – | – | remaining at 10 min, 2 µM [3]: < 0.001%; half-life at 2 µM [4]: 0.48 min

Structure (SMILES) | IC50 (Acetylcholinesterase) [µM] | IC50 (Cholinesterase) [µM] | Ratio IC50 [1] | also measured
CN(C)CCCOc1ccc(/C=C2\Oc3cc(O)ccc3C2=O)cc1 | 7.9 | > 100 | – | –
COc1ccc2c(c1)O/C(=C\c1ccc(OCCN(C)C)cc1Cl)C2=O | 12.4 | 23.9 | 1.93 | –
COc1cc(/C=C2\Oc3cc(OCCN4CCCCC4)ccc3C2=O)cc(OC)c1OC | 0.422 | 6.15 | 14.6 | Papp (in vitro): 21.3 ×10⁻⁶ cm/s; Retention_time: 3.7 min; Drug metabolism (Liver microsome [5]): metabolite_detected; remaining at 0.5 h, 2 µM [6]: 61.9%; Drug metabolism (Liver microsome [7]): metabolite_detected; half-life at 2 µM [8]: 43.8 min
COc1ccc2c(c1)O/C(=C\c1ccncc1)C2=O | > 100 | > 100 | – | –
COc1cc(/C=C2\Oc3cc(OCCCN(C)C)ccc3C2=O)cc(OC)c1OC | 9.88 | > 100 | – | –
COc1cc2c(cc1OC)C(=O)C(CC1CCN(Cc3ccccc3)CC1)C2 (stereo not given) [DONEPEZIL] | – | – | – | remaining at 0.5 h, 2 µM [6]: 76.2%; half-life at 2 µM [8]: 76.5 min
O=C1/C(=C/c2ccc(OCCN3CCCC3)cc2)Oc2cc(O)ccc21 | 3.24 | > 100 | – | –
CCN(CC)C(=O)Oc1ccc2c(c1)O/C(=C\c1ccc(OCCN3CCCC3)cc1)C2=O | 0.779 | 7.4 | 9.5 | –
CCN(CC)C(=O)Oc1ccc2c(c1)O/C(=C\c1ccc(N(CC)CC)cc1)C2=O | > 100 | > 100 | – | –
CCN(CC)C(=O)Oc1ccc(/C=C2\Oc3cc(OC)ccc3C2=O)cc1 | 10.9 | > 100 | – | –
COc1ccc2c(c1)O/C(=C\c1ccc(OCCN(C)C)c(Cl)c1)C2=O | 1.33 | 11.1 | 8.35 | –
CN(C)c1ccc(/C=C2\Oc3cc(O)ccc3C2=O)cc1 | > 100 | > 100 | – | –
Cn1c(=O)c2[nH]cnc2n(C)c1=O.O [THEOPHYLLINE] | – | – | – | Retention_time [2]: 3.4 min
CCN(CC)c1ccc(/C=C2\Oc3cc(OC)ccc3C2=O)cc1 | > 100 | > 100 | – | –
CN(C)CCOc1ccc(/C=C2\Oc3cc(O)ccc3C2=O)cc1 | 5.52 | > 100 | – | –
O=C1/C(=C/c2ccc(OCCN3CCCC3)c(Cl)c2)Oc2cc(O)ccc21 | 0.289 | 9.92 | 34.3 | –
CCN(CC)c1ccc(/C=C2\Oc3cc(O)ccc3C2=O)cc1 | > 100 | > 100 | – | –
CCN(CC)C(=O)Oc1ccc2c(c1)O/C(=C\c1ccc(OC)cc1)C2=O | > 100 | 12.7 | – | –
CCN(CC)C(=O)Oc1ccc2c(c1)O/C(=C\c1ccc(OCCN3CCCCC3)cc1)C2=O | 0.652 | 7.17 | 11 | Papp (in vitro): 16.1 ×10⁻⁶ cm/s; Retention_time: 4.2 min; remaining at 10 min, 2 µM [3]: 44.3%; half-life at 2 µM [4]: 8.5 min
COc1ccc2c(c1)O/C(=C\c1ccc(OCCN3CCCCC3)cc1Cl)C2=O | 0.513 | 11.4 | 22.2 | –
COc1ccc(/C=C2\Oc3cc(OCCN4CCCCC4)ccc3C2=O)cc1 | 0.845 | 6.87 | 8.13 | Papp (in vitro): 20 ×10⁻⁶ cm/s; Retention_time: 4.5 min; remaining at 10 min, 2 µM [3]: 53.6%; half-life at 2 µM [4]: 11.2 min
COc1ccc2c(c1)O/C(=C\c1ccc(OCCCN(C)C)cc1Cl)C2=O | 15.1 | 34.1 | 2.26 | –
